Here are results for 10 compounds from ChEMBL document CHEMBL3797161, “Design, Synthesis, and Immunological Evaluation of Benzyloxyalkyl-Substituted 1,2,3-Triazolyl α-GalCer Analogues” (ACS Med Chem Lett, 2016).

A short description of data set [1]: Cytotoxicity against Balb/c mouse splenocytes assessed as reduction in cell proliferation up to 1000 ng/ml after 48 hrs by MTT assay. The format is cell-based. Conditions: splenocyte. In short, it runs like this: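 Splenocytes from BALB/c mice were exposed to glycolipid at up to 1000 ng/mL for 48 h. Proliferation was read by MTT relative to untreated cells.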
For orientation: Tetrazolium assays rely on reduction of a dye to a coloured formazan, in cell work by metabolically active cells.

For data set [2], the system named is T-cell. Nature of the data set: Binding affinity to CD1D in Balb/c mouse splenocytes assessed as T cell stimulation by measuring increase in cytokine expression after 48 hrs by sandwich ELISA. It counts as cell-based. The method, boiled down:
(§1)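 Splenocytes isolated from BALB/c mice were cultured in vitro with glycolipid (dissolved in DMSO) at 10, 100 or 1000 ng/mL for 48 h. IL-2, IL-4 and IFN-γ in the culture were measured by ELISA.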
(ELISA stands for enzyme-linked immunosorbent assay.)

The species named for data set [3] is Mus musculus. As to the kind of experiment: Binding affinity to CD1D in Balb/c mouse splenocytes assessed as increase in IL-2 production at 10 to 1000 ng/ml after 48 hrs by sandwich ELISA. The format is cell-based. In short, it runs like this: as §1
The nature of data set [4]: Solubility of compound in DMSO at 10 to 1000 ng/ml. It counts as physicochemical.
The species entered for data set [5] is Mus musculus. As to the kind of experiment: Binding affinity to CD1D in Balb/c mouse splenocytes assessed as increase in IFN-gamma production at 1000 ng/ml after 48 hrs by sandwich ELISA. It counts as cell-based.
The test system of data set [6] is Mus musculus. Nature of the data set: Stimulation of IFN-gamma production in Balb/c mouse at 1 ug, iv after 2 to 48 hrs by sandwich ELISA. The format is functional, organism-based. In short, it runs like this:
(§2)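 BALB/c mice received glycolipid intravenously, 1 μg per animal. IFN-γ and IL-4 expression was then measured in vivo.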

For data set [7], the species on record is Mus musculus. As to the kind of experiment: Binding affinity to CD1D in Balb/c mouse splenocytes assessed as increase in IL-4 production at 1000 ng/ml at 2 hrs by sandwich ELISA. It counts as cell-based. The method, boiled down:
(§3)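 For cytokine kinetics, BALB/c mouse splenocytes were treated in vitro with glycolipid at 1000 ng/mL. Culture supernatants were sampled at 2, 12 and 24 h, and IL-4 and IFN-γ were quantified.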

The species entered for data set [8] is Mus musculus. As to the kind of experiment: Binding affinity to CD1D in Balb/c mouse splenocytes assessed as increase in IL-4 production at 1000 ng/ml up to 24 hrs by sandwich ELISA. The format is cell-based. In short, it runs like this: as §3
The species named for data set [9] is Mus musculus. As to the kind of experiment: Binding affinity to CD1D in Balb/c mouse splenocytes assessed as increase in IFN-gamma production at 10 to 1000 ng/ml after 48 hrs by sandwich ELISA. It counts as cell-based. In short, it runs like this:
as §1

The species named for data set [10] is Mus musculus. As to the kind of experiment: Binding affinity to CD1D in Balb/c mouse splenocytes assessed as increase in IFN-gamma production at 1000 ng/ml at 24 hrs by sandwich ELISA. It counts as cell-based. The method, boiled down:
as §3

The species named for data set [11] is Mus musculus. Nature of the data set: Binding affinity to CD1D in Balb/c mouse splenocytes assessed as increase in IFN-gamma production at 1000 ng/ml up to 12 hrs by sandwich ELISA. It counts as cell-based. In short, it runs like this: as §3
Data set [12] has as its target T1, Antigen-presenting glycoprotein CD1d (Homo sapiens) (UniProt P15813).
T1 sequence (whole entry): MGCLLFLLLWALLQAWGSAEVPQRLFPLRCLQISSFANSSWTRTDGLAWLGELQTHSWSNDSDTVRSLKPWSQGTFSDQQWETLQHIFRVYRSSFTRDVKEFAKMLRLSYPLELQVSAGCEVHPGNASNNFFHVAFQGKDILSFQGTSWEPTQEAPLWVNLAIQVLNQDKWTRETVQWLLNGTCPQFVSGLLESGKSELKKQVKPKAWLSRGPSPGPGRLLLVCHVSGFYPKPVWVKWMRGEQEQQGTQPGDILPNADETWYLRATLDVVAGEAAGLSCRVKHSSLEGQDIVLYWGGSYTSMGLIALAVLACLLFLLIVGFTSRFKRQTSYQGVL
Nature of the data set: Binding affinity to CD1D (unknown origin) assessed as increase in IL-2 production at 100 ng/ml preincubated for 16 hrs followed by Valpha-14 Vbeta-8.2 DN3A4-1.2(1.2) iNKT hybridoma cells addition to compound-CD1D mixture measured after 16 hrs by sandwich ELISA. The method, boiled down:
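Glycolipid incubated with CD1d protein for 16 h, then exposed to Vα14 Vβ8.2 DN3A4–1.2 (1.2) iNKT hybridoma cells; IL-2 secreted into the medium quantified.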

The species named for data set [13] is Mus musculus. As to the kind of experiment: Binding affinity to CD1D in Balb/c mouse splenocytes assessed as increase in IL-4 production at 10 to 1000 ng/ml after 48 hrs by sandwich ELISA. It counts as cell-based. The method, boiled down:
as §1

In data set [14] the test system is Mus musculus. As to the kind of experiment: Stimulation of IL-4 production in Balb/c mouse at 1 ug, iv after 2 to 48 hrs by sandwich ELISA. The format is functional, organism-based. The method, boiled down:
as §2

Active and inactive are the calls of the source. The calls are words filed in the database; no cut-off is given here.

For `CCCCCCCCCCCCCC[C@@H](O)[C@@H](O)[C@H](CO[C@H]1O[C@H](CO)[C@H](O)[C@H](O)[C@H]1O)n1cc(COCCCCCCCCCCOCc2ccccc2)nn1`, the Activity result in [1] is “Non-toxic”; in data set [2], “Dose-dependent effect”. The outcome in data set [3] was Active. Also, the solubility entry in data set [4] is reported as “soluble”.
Turning to `CCCCCCCCCCCCCC[C@@H](O)[C@@H](O)[C@H](CO[C@H]1O[C@H](CO)[C@H](O)[C@H](O)[C@H]1O)n1cc(COCCCCOCc2ccccc2)nn1`, the Activity entry in data set [1] is “Non-toxic”; in data set [2], “Dose-dependent effect”. The outcome in [3] was Active. Besides, in [4], the solubility result was “soluble”.
Regarding `CCCCCCCCCCCCCC[C@@H](O)[C@@H](O)[C@H](CO[C@H]1O[C@H](CO)[C@H](O)[C@H](O)[C@H]1O)n1cc(COCCCCCCCCCCCCOCCOCc2ccccc2)nn1`, the Activity entry in data set [1] is “Non-toxic”; in [2] it was “Dose-dependent effect”. In addition, the outcome in data set [5] and in data set [3] was Active. In addition, the solubility entry in [4] is listed as “soluble”.
On to `CCCCCCCCCCCCCC[C@@H](O)[C@@H](O)[C@H](CO[C@H]1O[C@H](CO)[C@H](O)[C@H](O)[C@H]1O)n1cc(COCCCCCCCCCCCCOCCCCCCOCc2ccccc2)nn1`, for which the outcome in data set [6], in data set [8], in data set [11] and in [14] was inactive. Also, the Activity result was “Non-toxic” in [1] and “Dose-dependent effect” in [2]. The outcome in data set [7], in [9], in data set [10], in data set [3], in [12] and in data set [13] was Active. Moreover, in [4], the solubility result is “soluble”.
Turning to `CCCCCCCCCCCCCC[C@@H](O)[C@@H](O)[C@H](CO[C@H]1O[C@H](CO)[C@H](O)[C@H](O)[C@H]1O)n1cc(COCCCCCCOCc2ccccc2)nn1`, the Activity entry in data set [1] is “Non-toxic”; in [2] it was “Dose-dependent effect”. Besides, the result in data set [5] and in data set [3] was Active. In addition, the solubility entry in data set [4] is “soluble”.
`CCCCCCCCCCCCCCCCCCCCCCCCCC(=O)N[C@@H](CO[C@H]1O[C@H](CO)[C@H](O)[C@H](O)[C@H]1O)[C@H](O)[C@H](O)CCCCCCCCCCCCCC` [RGI-7000]: the result in data set [6], in [7], in data set [8], in data set [9], in data set [10] and in [3] was Active. For the same compound, the result in data set [11], in data set [12], in [13] and in [14] was Active. For the same compound, the Activity result in data set [1] is on record as “Non-toxic”.
As to `CCCCCCCCCCCCCC[C@@H](O)[C@@H](O)[C@H](CO[C@H]1O[C@H](CO)[C@H](O)[C@H](O)[C@H]1O)n1cc(COCCCCCCCCOCc2ccccc2)nn1`, the result in data set [6], in data set [3] and in data set [14] was Active. Moreover, the Activity entry was “Non-toxic” in [1] and “Dose-dependent effect” in data set [2]. For the same compound, the solubility entry in [4] was “soluble”.
For `CCCCCCCCCCCCCC[C@@H](O)[C@@H](O)[C@H](CO[C@H]1O[C@H](CO)[C@H](O)[C@H](O)[C@H]1O)n1cc(COCCOCc2ccccc2)nn1`, the Activity entry was “Non-toxic” in [1] and “Dose-dependent effect” in data set [2]. Besides, the result in data set [3] was inactive. Moreover, in data set [4], the solubility entry is recorded as “soluble”.
As to `CCCCCCCCCCCCCC[C@@H](O)[C@@H](O)[C@H](CO[C@H]1O[C@H](CO)[C@H](O)[C@H](O)[C@H]1O)n1cc(COCCCCCCCCCCCCOCCCCOCc2ccccc2)nn1`, the result in data set [6], in data set [8], in data set [11] and in data set [14] was inactive. In addition, the results for the Activity result in [1] and in data set [2] were “Non-toxic” and “Dose-dependent effect”, respectively. Also, the outcome in [7], in data set [9], in [10], in data set [3], in data set [12] and in data set [13] was Active. In data set [4], the solubility entry is given as “soluble”.
For the compound `CCCCCCCCCCCCCC[C@@H](O)[C@@H](O)[C@H](CO[C@H]1O[C@H](CO)[C@H](O)[C@H](O)[C@H]1O)n1cc(COCCCCCCCCCCCCOCc2ccccc2)nn1`, the results for the Activity result in data set [1] and in data set [2] were “Non-toxic” and “Dose-dependent effect”, respectively. Besides, in [3], the result was Active. Also, in data set [4], the solubility result was “soluble”.
